Results reported in ChEMBL document CHEMBL1255440, “An antimicrobial peptide that targets DNA repair intermediates in vitro inhibits Salmonella growth within murine macrophages” (Antimicrob Agents Chemother, 2010).
Activity calls are given as the source filed them. The rule behind the calls is not given here.

Key:
[1] = tested on: J774.A1; experiment: Drug uptake in mouse J774A1 cells assessed as total peptide concentration at 100 uM after 5 hrs at 4 degC by HPLC analysis; format: ADME, cell-based; conditions: j774.a1, 5 h
Summary of the method: (§1)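 J774A.1 cells were incubated with unlabeled peptide for 5 or 24 h at 37°C or 4°C, washed in ice-cold PBS and lysed with NP-40 buffer. Lysates were run on reverse-phase HPLC with an acetonitrile/0.1% TFA gradient and A280 fractions. Monomer (~17.5 min) and dimer (~17.75 min) peak areas were compared against a standard curve. Intracellular mM was calculated using 300,000 cells and 1 pl/cell, with concentration expressed as monomer mass.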

[2] = tested on: Salmonella typhimurium; experiment: Antibacterial activity against 1 MOI Salmonella enterica subsp. enterica serovar Typhimurium infected in mouse J774A1 cells assessed as reduction in bacterial growth at 100 uM after 24 hrs; format: functional, J774.A1; parameters: scale not given: the % may be the effect or the level left
Summary of the method: (§2)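 J774A.1 cells or thioglycolate-elicited BALB/c peritoneal macrophages seeded at 200,000/well, overnight 37°C 5% CO2; infected with GFP strain SDT1416, 1 h invasion, washed, 1 h in DMEM with 15 μg/ml gentamicin. Then fresh DMEM plus 15 μg/ml gentamicin with or without peptide (DMSO vehicle) for 24 h at 37°C; macrophages lysed with 1% Triton X-100, plated on LB agar for CFU.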

[3] = tested on: Salmonella typhimurium; experiment: Antibacterial activity against 1 MOI Salmonella enterica subsp. enterica serovar Typhimurium infected in mouse J774A1 cells assessed as reduction in bacterial growth at 50 uM after 24 hrs; format: functional, J774.A1; parameters: scale not given: the % may be the effect or the level left; summary of the method: as §2
[4] = Drug uptake in mouse peritoneal macrophages assessed as dimer to monomer peptide ratio at 100 uM after 24 hrs at 37 degC by HPLC analysis; format: ADME, cell-based; conditions: peritoneal macrophage cell
Summary of the method: (§3)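 Macrophages were elicited in 8–12-week-old female BALB/c mice with 4% thioglycolate i.p. and harvested by lavage 4 days later. Cells were seeded at 300,000 per well for 24 h, then given unlabeled peptide in DMEM for 24 h at 37°C. Lysates were run on reverse-phase HPLC at A280. Monomer (17.5 min) and dimer (17.75 min) peak areas were compared with a standard curve. Concentration assumed 1 pl per cell; values are means of three determinations.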

[5] = tested on: J774.A1; experiment: Drug uptake in mouse J774A1 cells at 10 uM after 4 hrs at 4 degC by confocal laser microscopy; format: ADME, cell-based; conditions: j774.a1, 4 h
Summary of the method: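 Cells were seeded at 200,000 per chamber-slide well and left to adhere overnight at 37°C. They were then exposed in DMEM to peptide carrying an N-terminal rhodamine label, at 37°C or, where stated, 4°C. Cells were washed three times in PBS, fixed in 4% paraformaldehyde for 30 min, and mounted in antifade. Optical slices near the cell centre were imaged by confocal laser microscopy.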

[6] = tested on: Salmonella typhimurium; experiment: Antibacterial activity against 1 MOI Salmonella enterica subsp. enterica serovar Typhimurium infected in mouse peritoneal macrophages assessed as reduction in bacterial growth after 24 hrs; format: functional, organism-based; summary of the method: as §2
[7] = Drug uptake in mouse peritoneal macrophages assessed as dimer to monomer peptide ratio at 150 uM after 24 hrs at 37 degC by HPLC analysis; format: ADME, cell-based; conditions: peritoneal macrophage cell; summary of the method: as §3
[8] = Drug uptake in mouse peritoneal macrophages assessed as total peptide concentration at 50 uM after 24 hrs at 37 degC by HPLC analysis; format: ADME, cell-based; conditions: peritoneal macrophage cell; summary of the method: as §3
[9] = tested on: J774.A1; experiment: Drug uptake in mouse J774A1 cells assessed as dimer to monomer peptide ratio at 50 uM after 5 hrs at 37 degC by HPLC analysis; format: ADME, cell-based; conditions: j774.a1, 5 h; summary of the method: as §1
[10] = tested on: Salmonella typhimurium; experiment: Antibacterial activity against 10 MOI Salmonella enterica subsp. enterica serovar Typhimurium G785 transfected with SOS-inducible beta-galactosidase reporter infected in mouse J774A1 cells assessed as bacterial number at 100 uM after 4 hrs postinfection; format: functional, J774.A1
Summary of the method: (§4)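 J774A.1 cells infected at MOI 10 with sulA promoter-lacZ reporter strain G785 using the gentamicin-protection protocol, treated with peptide (DMSO vehicle controls) plus 15 μg/ml gentamicin for 4 or 24 h. Released bacteria were plated for colony counts in parallel, and were incubated with 33 μM C12FDG (with 0.2 mM EDTA) in LB for 2 h at 37°C. Flow cytometry gave % fluorescein-positive among LPS-antibody-positive particles; Wilcoxon exact test.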

[11] = tested on: J774.A1; experiment: Drug uptake in mouse J774A1 cells assessed as dimer to monomer peptide ratio at 100 uM after 24 hrs at 37 degC by HPLC analysis; format: ADME, cell-based; conditions: j774.a1, 24 h; summary of the method: as §1
[12] = tested on: Salmonella typhimurium; experiment: Antibacterial activity against 10 MOI Salmonella enterica subsp. enterica serovar Typhimurium G785 transfected with SOS-inducible beta-galactosidase reporter infected in mouse J774A1 cells assessed as SOS induction at 150 uM after 4 hrs postinfection; format: functional, J774.A1; summary of the method: as §4
[13] = tested on: J774.A1; experiment: Drug uptake in mouse J774A1 cells assessed as dimer to monomer peptide ratio at 100 uM after 5 hrs at 37 degC by HPLC analysis; format: ADME, cell-based; conditions: j774.a1, 5 h; summary of the method: as §1
[14] = tested on: Salmonella typhimurium; experiment: Antibacterial activity against 10 MOI Salmonella enterica subsp. enterica serovar Typhimurium G785 transfected with SOS-inducible beta-galactosidase reporter infected in mouse J774A1 cells assessed as SOS induction at 50 uM after 4 hrs postinfection; format: functional, J774.A1; summary of the method: as §4
[15] = tested on: J774.A1; experiment: Drug uptake in mouse J774A1 cells assessed as dimer to monomer peptide ratio at 50 uM after 5 hrs at 4 degC by HPLC analysis; format: ADME, cell-based; conditions: j774.a1, 5 h; summary of the method: as §1
[16] = tested on: Salmonella typhimurium; experiment: Antibacterial activity against 1 MOI Salmonella enterica subsp. enterica serovar Typhimurium infected in mouse peritoneal macrophages assessed as reduction in bacterial growth at 150 uM after 24 hrs relative to DMSO control; format: functional; parameters: scale not given: the % may be the effect or the level left; summary of the method: as §2
[17] = tested on: J774.A1; experiment: Drug uptake in mouse J774A1 cells at 10 uM after 5 hrs in presence of 100 nM wortmannii PI3K inhibitor by confocal laser microscopy; conditions: j774.a1, 5 h
[18] = tested on: Salmonella typhimurium; experiment: Antibacterial activity against 10 MOI Salmonella enterica subsp. enterica serovar Typhimurium G785 transfected with SOS-inducible beta-galactosidase reporter infected in mouse J774A1 cells assessed as bacterial number at 50 uM after 4 hrs postinfection; format: functional, J774.A1; summary of the method: as §4
[19] = tested on: J774.A1; experiment: Drug uptake in mouse J774A.1 cells assessed as total peptide concentration at 50 uM after 24 hrs at 4 degC by HPLC analysis; conditions: J774A.1, 24 h
[20] = tested on: Salmonella typhimurium; experiment: Antibacterial activity against 1 MOI Salmonella enterica subsp. enterica serovar Typhimurium infected in mouse J774A1 cells assessed as fold reduction in bacterial growth at 100 uM after 24 hrs; format: functional, J774.A1; summary of the method: as §2
[21] = tested on: J774.A1; experiment: Drug uptake in mouse J774A.1 cells assessed as total peptide concentration at 100 uM after 24 hrs at 4 degC by HPLC analysis; conditions: J774A.1, 24 h
[22] = Cytotoxicity against mouse peritoneal macrophages assessed as dead cells at 150 uM by propidium iodide assay; format: cell-based; conditions: peritoneal macrophage cell
Summary of the method: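 Cells seeded at 300,000/well and allowed to adhere, then given fresh DMEM with or without peptide for 24 h. Cells trypsinized, stained with a mammalian Live/Dead viability/cytotoxicity kit and analyzed by flow cytometry. Wilcoxon exact test.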

[23] = tested on: Salmonella typhimurium; experiment: Antibacterial activity against 1 MOI Salmonella enterica subsp. enterica serovar Typhimurium infected in mouse J774A1 cells assessed as reduction in bacterial growth at 2.5 times MIC; format: functional, organism-based; conditions: J774.A1; summary of the method: as §2
[24] = tested on: J774.A1; experiment: Drug uptake in mouse J774A1 cells assessed as dimer to monomer peptide ratio at 150 uM after 5 hrs at 37 degC by HPLC analysis; format: ADME, cell-based; conditions: j774.a1, 5 h; summary of the method: as §1

- Drug uptake [1]: 7.7 mM
- Ratio [4]: 0.7
- Drug uptake [5]: Not Active
- Ratio [7]: 11.4
- Drug uptake [8]: 2.5 mM
- Ratio [9]: 2.1
- Ratio [11]: 2.9
- Ratio [13]: 2.6
- Ratio [15]: 2.3
- Drug uptake [17]: Not Active
- Drug uptake [19]: 10.1 mM
- Drug uptake [21]: 32.9 mM
- Ratio [24]: 11
SMILES: N=C(N)NCCC[C@@H](NC(=O)[C@@H](CS)NC(=O)[C@@H](Cc1ccc(O)cc1)NC(=O)[C@@H](Cc1c[nH]c2ccccc12)NC(=O)[C@@H](CCCNC(=N)N)NC(=O)[C@H](N)Cc1c[nH]c2ccccc12)C(=O)O
- Activity [2]: 85.1%
- Activity [3]: 68.5%
- Activity [6]: Dose-dependent effect
- Activity [10]: 19%
- Activity [12]: 8.5%
- Activity [14]: 0.3%
- Activity [16]: 83%
- Activity [18]: 57.1%
- fold change (FC) [20]: > 100
- Activity [22]: 9.2%
- Activity [23]: Active
